According to ChEMBL document CHEMBL1128251, “Antimalarial activity of new dihydroartemisinin derivatives. 6. alpha-Alkylbenzylic ethers” (J Med Chem, 1995):
Values after ≈ are worked out from the molar mass of the structure shown.

Tests used:
[1] = system: Plasmodium falciparum; test: In vitro antimalarial activity against Plasmodium falciparum W2 Indochina; type: functional, organism-based
Summary of the method: (§1)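 Clones D-6 and W-2 tested in parallel. Compounds dissolved in DMSO, diluted 400-fold in RPMI 1640 with 25 mM Hepes, 32 mM NaHCO3 and 10% human plasma, then serially diluted 2-fold over 11 concentrations. Parasites preexposed 48 h at 37 °C under 5% O2/5% CO2/90% N2, then [3H]hypoxanthine added for 18 h; DNA harvested, uptake counted by scintillation. IC50 from logistic dose-response model; arithmetic mean of ≥3 runs.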

[2] = system: Plasmodium falciparum; test: In vitro antimalarial activity against Plasmodium falciparum D6 (Sierra Leone I); type: functional, organism-based; summary of the method: as §1

Structure (SMILES) | IC50 [1] | IC50 [2]
CCOC(=O)C[C@H](O[C@H]1O[C@@H]2O[C@@]3(C)CC[C@H]4[C@H](C)CCC([C@H]1C)[C@@]24OO3)c1ccc([N+](=O)[O-])cc1 (some centres undefined) | 0.0487 ng/mL (≈ 0.0963 nM) | 0.246 ng/mL (≈ 0.487 nM)
C[C@H](O[C@H]1O[C@@H]2O[C@@]3(C)CC[C@H]4[C@H](C)CCC([C@H]1C)[C@@]24OO3)c1ccc(C(=O)O)cc1 (some centres undefined) | 1.23 ng/mL (≈ 2.85 nM) | 2.94 ng/mL (≈ 6.79 nM)
CCOC(=O)C[C@@H](O[C@H]1O[C@@H]2O[C@@]3(C)CC[C@H]4[C@H](C)CCC([C@H]1C)[C@@]24OO3)c1ccc([N+](=O)[O-])cc1 (some centres undefined) | 0.23 ng/mL (≈ 0.454 nM) | 0.563 ng/mL (≈ 1.11 nM)
C[C@@H]1CCC2[C@@H](C)[C@@H](O[C@H](C)c3ccc(C(=O)O)cc3)O[C@@H]3O[C@@]4(C)CC[C@@H]1[C@@]23OO4 (some centres undefined) | 2.54 ng/mL (≈ 5.86 nM) | 5.77 ng/mL (≈ 13.3 nM)
CCC[C@@H](Cc1ccccc1)O[C@H]1O[C@@H]2O[C@@]3(C)CC[C@H]4[C@H](C)CCC([C@H]1C)[C@@]24OO3 (some centres undefined) | 0.697 ng/mL (≈ 1.62 nM) | 0.972 ng/mL (≈ 2.26 nM)
COC(=O)c1ccc([C@@H](C)O[C@H]2O[C@@H]3O[C@@]4(C)CC[C@H]5[C@H](C)CCC([C@H]2C)[C@@]35OO4)cc1 (some centres undefined) | 0.337 ng/mL (≈ 0.754 nM) | 0.921 ng/mL (≈ 2.06 nM)
CCOC(=O)[C@H](O[C@H]1O[C@@H]2O[C@@]3(C)CC[C@H]4[C@H](C)CCC([C@H]1C)[C@@]24OO3)c1ccccc1 (some centres undefined) | 0.0938 ng/mL (≈ 0.21 nM) | 0.287 ng/mL (≈ 0.643 nM)
C[C@@H]1CCC2[C@@H](C)[C@@H](O[C@H](C)c3ccc(C(F)(F)F)cc3)O[C@@H]3O[C@@]4(C)CC[C@@H]1[C@@]23OO4 (some centres undefined) | 1.15 ng/mL (≈ 2.51 nM) | 1.46 ng/mL (≈ 3.19 nM)
CCOC(=O)[C@@H](O[C@H]1O[C@@H]2O[C@@]3(C)CC[C@H]4[C@H](C)CCC([C@H]1C)[C@@]24OO3)c1ccccc1 (some centres undefined) | 0.227 ng/mL (≈ 0.507 nM) | 0.509 ng/mL (≈ 1.14 nM)
CO[C@H]1O[C@@H]2O[C@@]3(C)CC[C@H]4[C@H](C)CC[C@@H]([C@H]1C)[C@@]24OO3 [ARTEMETHER] | 0.301 ng/mL (≈ 1.01 nM) | 0.869 ng/mL (≈ 2.91 nM)
C[C@@H]1CC[C@H]2[C@@H](C)C(=O)O[C@@H]3O[C@@]4(C)CC[C@@H]1[C@]32OO4 [ARTEMISININ] | 1.01 ng/mL (≈ 3.6 nM) | 2.3 ng/mL (≈ 8.15 nM)
CCOC(=O)C[C@H](O[C@H]1O[C@@H]2O[C@@]3(C)CC[C@H]4[C@H](C)CCC([C@H]1C)[C@@]24OO3)c1ccccc1 (some centres undefined) | 0.144 ng/mL (≈ 0.312 nM) | 0.459 ng/mL (≈ 0.997 nM)
C[C@@H]1CCC2[C@@H](C)[C@@H](O[C@H](CC(=O)O)c3ccc([N+](=O)[O-])cc3)O[C@@H]3O[C@@]4(C)CC[C@@H]1[C@@]23OO4 (some centres undefined) | 1.35 ng/mL (≈ 2.82 nM) | 2.87 ng/mL (≈ 6.01 nM)
C[C@@H]1[C@H](OCc2ccc(C(=O)O)cc2)O[C@@H]2O[C@@]3(C)CC[C@@H]4[C@@H](C)CC[C@@H]1[C@]24OO3 [ARTELINIC ACID] | 2.08 ng/mL (≈ 4.97 nM) | 4.87 ng/mL (≈ 11.6 nM)
CCOC(=O)C[C@@H](O[C@H]1O[C@@H]2O[C@@]3(C)CC[C@H]4[C@H](C)CCC([C@H]1C)[C@@]24OO3)c1ccccc1 (some centres undefined) | 0.213 ng/mL (≈ 0.463 nM) | 0.496 ng/mL (≈ 1.08 nM)
CCC[C@H](Cc1ccccc1)O[C@H]1O[C@@H]2O[C@@]3(C)CC[C@H]4[C@H](C)CCC([C@H]1C)[C@@]24OO3 (some centres undefined) | 1.92 ng/mL (≈ 4.45 nM) | 3.05 ng/mL (≈ 7.08 nM)
COC(=O)c1ccc([C@H](C)O[C@H]2O[C@@H]3O[C@@]4(C)CC[C@H]5[C@H](C)CCC([C@H]2C)[C@@]35OO4)cc1 (some centres undefined) | 0.335 ng/mL (≈ 0.751 nM) | 0.692 ng/mL (≈ 1.55 nM)
